Measurements taken from ChEMBL document CHEMBL1143122, “Novel analogs of D-e-MAPP and B13. Part 1: synthesis and evaluation as potential anticancer agents” (Bioorg Med Chem, 2008).

What was measured:
HT-29 = experiment: Antiproliferative activity against human HT29 cells after 48 hrs; type: functional; conditions: HT-29, 48 h
Outline: (§1)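 NCI 60-cell screen. Cells were grown in RPMI 1640 with 5% FBS and 2 mM L-glutamine, then plated at 5,000–40,000 cells/well according to doubling time and preincubated for 24 h at 37 °C in 5% CO2. Compounds were dissolved in DMSO at 400× the top final concentration and tested at five 10-fold dilutions from 10−4 to 10−8 M for 48 h. Growth was read spectrophotometrically; GI50 is 50% net protein reduction.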

UACC-62 = experiment: Antiproliferative activity against human UACC62 cells after 48 hrs; type: functional; conditions: UACC-62, 48 h
Outline: (§2)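 NCI 60-cell-line screen. Lines grown in RPMI 1640 with 5% fetal bovine serum and 2 mM L-glutamine, plated at 5,000–40,000 cells/well according to doubling time, left 24 h at 37 °C in 5% CO2. Drug stocks in DMSO at 400-fold the top final concentration. Five 10-fold dilutions, 10−4 to 10−8 M, incubated 48 h. Growth read spectrophotometrically as net protein; GI50 taken as 50% reduction.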

T47D = experiment: Antiproliferative activity against human T47D cells after 48 hrs; type: functional; outline: as §2
K562 = experiment: Antiproliferative activity against human K562 cells after 48 hrs; type: functional; conditions: K562, 48 h; outline: as §1
BT-549 = experiment: Antiproliferative activity against human BT549 cells after 48 hrs; type: functional; conditions: BT-549, 48 h; outline: as §1
SW-620 = experiment: Antiproliferative activity against human SW620 cells after 48 hrs; type: functional; conditions: SW-620, 48 h; outline: as §2
TK-10 = experiment: Antiproliferative activity against human TK10 cells after 48 hrs; type: functional; conditions: TK-10, 48 h; outline: as §2
MDA-MB-231 = experiment: Antiproliferative activity against human MDA-MB-231 cells after 48 hrs; type: functional; conditions: MDA-MB-231, 48 h; outline: as §1
SF-295 = experiment: Antiproliferative activity against human SF295 cells after 48 hrs; type: functional; conditions: SF-295, 48 h; outline: as §1
Hs-578T = experiment: Antiproliferative activity against human HS578T cells after 48 hrs; type: functional; outline: as §1
NCI-H322M = experiment: Antiproliferative activity against human NCI-H322M cells after 48 hrs; type: functional; outline: as §1
786-0 = experiment: Antiproliferative activity against human 786-0 cells after 48 hrs; type: functional; conditions: 786-0, 48 h; outline: as §1
KM12 = experiment: Antiproliferative activity against human KM12 cells after 48 hrs; type: functional; conditions: Homo sapiens, KM12, 48 h; outline: as §1
CAKI-1 = experiment: Antiproliferative activity against human CAKI1 cells after 48 hrs; type: functional; conditions: CAKI-1, 48 h; outline: as §1
UACC-257 = experiment: Antiproliferative activity against human UACC257 cells after 48 hrs; type: functional; conditions: UACC-257, 48 h; outline: as §2
SNB-75 = experiment: Antiproliferative activity against human SNB75 cells after 48 hrs; type: functional; conditions: SNB-75, 48 h; outline: as §1
HOP-62 = experiment: Antiproliferative activity against human HOP62 cells after 48 hrs; type: functional; conditions: HOP-62, 48 h; outline: as §1
SK-MEL-28 = experiment: Antiproliferative activity against human SKMEL28 cells after 48 hrs; type: functional; conditions: SK-MEL-28, 48 h; outline: as §1
SK-MEL-5 = experiment: Antiproliferative activity against human SKMEL5 cells after 48 hrs; type: functional; conditions: SK-MEL-5, 48 h; outline: as §1
A498 = experiment: Antiproliferative activity against human A498 cells after 48 hrs; type: functional; conditions: A498, 48 h; outline: as §1
SK-MEL-2 = experiment: Antiproliferative activity against human SKMEL2 cells after 48 hrs; type: functional; conditions: SK-MEL-2, 48 h; outline: as §1
[1] = Antiproliferative activity against human […] cells after 48 hrs; type: functional; outline: as §1
DU-145 = experiment: Antiproliferative activity against human DU145 cells after 48 hrs; type: functional; conditions: DU-145, 48 h; outline: as §1
MOLT-4 = experiment: Antiproliferative activity against human MOLT4 cells after 48 hrs; type: functional; conditions: MOLT-4, 48 h; outline: as §1
NCI-H522 = experiment: Antiproliferative activity against human NCI-H522 cells after 48 hrs; type: functional; conditions: NCI-H522, 48 h; outline: as §1
Malme-3M = experiment: Antiproliferative activity against human MALME3M cells after 48 hrs; type: functional; outline: as §1
MCF7 = experiment: Drug level in human MCF7 cells at 10 uM per 10^6 cells after 0.5 hrs; type: ADME, cell-based; conditions: mcf7, 0.5 h
Outline: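 MCF7 cells kept in RPMI 1640 with 10% fetal calf serum at 37 °C, 5% CO2, then treated with 10 μM analog. Intracellular analog measured over time by HPLC-MS in positive-ion MRM mode. Quantified against calibration curves made by spiking an artificial matrix with standards plus internal standard, using analyte/IS peak-area ratios and linear regression. Reported as pmol per 1×10^6 cells.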

[2] = read-out: Log LC50 (the source's name) (converted)

What does the source list for `C[C@H](NC(=O)CCCCCCCCCCCCCCC[n+]1ccccc1)[C@H](O)c1ccccc1.[Br-]`?
GI50 (HT-29): 1.32 µM; LC50 (HT-29): 34.7 µM; TGI (HT-29; read-out: Log TGI (converted)): 11.7 µM; GI50 (UACC-62): 1.86 µM; LC50 (UACC-62): 25.1 µM; TGI (UACC-62; read-out: Log TGI (converted)): 5.75 µM; GI50 (T47D): 0.933 µM; CC50 (T47D; [2]): 58.9 µM; TGI (T47D; read-out: Log TGI (converted)): 10.7 µM; GI50 (K562): 0.912 µM; LC50 (K562): 77.6 µM; TGI (K562; read-out: Log TGI (converted)): 15.8 µM; LC50 (BT-549): 8.71 µM; TGI (BT-549; read-out: Log TGI (converted)): 0.851 µM; GI50 (SW-620): 6.92 µM; LC50 (concentration killing 50% of cells) (SW-620): 45.7 µM; TGI (SW-620; read-out: Log TGI (converted)): 20 µM; GI50 (TK-10): 14.5 µM; CC50 (TK-10; [2]): 56.2 µM; TGI (TK-10; read-out: Log TGI (converted)): 28.2 µM; GI50 (MDA-MB-231): 3.24 µM; LC50 (50% lethal concentration) (MDA-MB-231): 42.7 µM; TGI (MDA-MB-231; read-out: Log TGI (converted)): 33.1 µM; GI50 (SF-295): 14.5 µM; LC50 (SF-295): 53.7 µM; TGI (SF-295; read-out: Log TGI (converted)): 27.5 µM; GI50 (Hs-578T): 3.24 µM; LC50 (Hs-578T): > 100 µM; TGI (Hs-578T; read-out: Log TGI (converted)): 13.5 µM; GI50 (NCI-H322M): 14.5 µM; CC50 (NCI-H322M; [2]): 52.5 µM; TGI (NCI-H322M; read-out: Log TGI (converted)): 31.6 µM; GI50 (786-0): 10.2 µM; CC50 (786-0; [2]): 49 µM; TGI (786-0; read-out: Log TGI (converted)): 22.4 µM; GI50 (KM12): 2.75 µM; CC50 (KM12; [2]): 36.3 µM; TGI (KM12; read-out: Log TGI (converted)): 11.5 µM; GI50 (CAKI-1): 14.1 µM; CC50 (CAKI-1; [2]): 53.7 µM; TGI (CAKI-1; read-out: Log TGI (converted)): 27.5 µM; GI50 (UACC-257): 2.24 µM; CC50 (UACC-257; [2]): 38.9 µM; TGI (UACC-257; read-out: Log TGI (converted)): 8.32 µM; GI50 (SNB-75): 1.7 µM; CC50 (SNB-75; [2]): 38 µM; TGI (SNB-75; read-out: Log TGI (converted)): 11.2 µM; GI50 (HOP-62): 7.08 µM; CC50 (HOP-62; [2]): 44.7 µM; TGI (HOP-62; read-out: Log TGI (converted)): 20.4 µM; GI50 (SK-MEL-28): 2.34 µM; LC50 (SK-MEL-28): 20.4 µM; TGI (SK-MEL-28; read-out: Log TGI (converted)): 6.03 µM; GI50 (SK-MEL-5): 1.62 µM; CC50 (SK-MEL-5; [2]): 9.55 µM; TGI (SK-MEL-5; read-out: Log TGI (converted)): 3.89 µM; GI50 (A498): 17.8 µM; CC50 (A498; [2]): 57.5 µM; TGI (A498; read-out: Log TGI (converted)): 32.4 µM; GI50 (SK-MEL-2): 2.88 µM; LC50 (SK-MEL-2): 60.3 µM; TGI (SK-MEL-2; read-out: Log TGI (converted)): 7.41 µM; GI50 [1]: 3.63 µM; LC50 [1]: 42.7 µM; TGI ([1]; read-out: Log TGI (converted)): 14.8 µM; GI50 (DU-145): 12.6 µM; CC50 (DU-145; [2]): 50.1 µM; TGI (DU-145; read-out: Log TGI (converted)): 25.1 µM; GI50 (MOLT-4): 4.9 µM; LC50 (MOLT-4): 63.1 µM; TGI (MOLT-4; read-out: Log TGI (converted)): 18.6 µM; GI50 (NCI-H522): 2.04 µM; CC50 (NCI-H522; [2]): 50.1 µM; TGI (NCI-H522; read-out: Log TGI (converted)): 13.2 µM; GI50 (Malme-3M): 2.45 µM; LC50 (Malme-3M): 20 µM; TGI (Malme-3M; read-out: Log TGI (converted)): 5.89 µM; Drug uptake (MCF7): 800 pmol
